Test results taken from ChEMBL document CHEMBL3120154, “2-[N-Alkyl(R-phenyl)-aminomethyl]-3-phenyl-7-trifluoromethylquinoxalines as anticancer agents inhibitors of folate enzymes” (Eur J Med Chem, 2014).
pKi: −log10 of the molar value.

Legend:
[1] = target: Thymidylate synthase (Homo sapiens, UniProt P04818); assay: Competitive inhibition of human thymidylate synthase by spectrophotometry
[2] = system: LOX IMVI; assay: Cytotoxicity against human LOXIMVI cells at 10^-4 M after 48 hrs by SRB assay; format: functional; conditions: read-out: GI
Summary of the method: (§1)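 Run in the NCI 60-cell-line screen after a three-line prescreen. Cells got a 48 h drug exposure; viability/growth was estimated with the sulforhodamine B protein assay. Growth inhibition (I%) was recorded at 100, 10, 1, 0.1 and 0.01 micromolar. Percent growth is relative to untreated control cells, and negative values indicate cell kill.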

[3] = system: SNB-19; assay: Cytotoxicity against human SNB19 cells at 10^-4 M after 48 hrs by SRB assay; format: functional; conditions: SNB-19, 48 h, read-out: GI
Summary of the method: (§2)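 Second-stage screen in the 60-cell-line human tumor panel at NCI, over a 5-log range (100, 10, 1, 0.1, 0.01 micromolar). Cells were exposed to drug for 48 h and growth was estimated with a sulforhodamine B protein stain. The value is percent growth inhibition at each concentration.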

[4] = system: SF-539; assay: Cytotoxicity against human SF539 cells at 10^-4 M after 48 hrs by SRB assay; format: functional; conditions: SF-539, 48 h, read-out: GI; summary of the method: as §2
[5] = system: SF-295; assay: Cytotoxicity against human SF295 cells at 10^-4 M after 48 hrs by SRB assay; format: functional; conditions: SF-295, 48 h, read-out: GI; summary of the method: as §2
[6] = system: HCT-15; assay: Cytotoxicity against human HCT15 cells at 10^-4 M after 48 hrs by SRB assay; format: functional; conditions: HCT-15, 48 h, read-out: GI
Summary of the method: (§3)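 Run by NCI on its 60-line human tumor cell panel, after a three-cell-line prescreen. Cells were exposed to drug for 48 h over a 5-log range: 100, 10, 1, 0.1 and 0.01 micromolar. Growth was estimated by sulforhodamine B (SRB) protein staining. Percent growth inhibition (I%) was recorded at each concentration relative to untreated control cells.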

[7] = system: HT-29; assay: Cytotoxicity against human HT-29 cells at 10^-4 M after 48 hrs by SRB assay; format: functional; conditions: HT-29, 48 h, read-out: GI; summary of the method: as §3
[8] = system: HCC 2998; assay: Cytotoxicity against human HCC2998 cells at 10^-4 M after 48 hrs by SRB assay; format: functional; conditions: HCC 2998, 48 h, read-out: GI; summary of the method: as §3
[9] = system: NCI-H522; assay: Cytotoxicity against human NCI-H522 cells at 10^-4 M after 48 hrs by SRB assay; format: functional; conditions: NCI-H522, 48 h, read-out: GI; summary of the method: as §1
[10] = system: COLO 205; assay: Cytotoxicity against human COLO205 cells at 10^-4 M after 48 hrs by SRB assay; format: functional; conditions: COLO 205, 48 h, read-out: GI; summary of the method: as §3
[11] = system: NCI-H460; assay: Cytotoxicity against human NCI-H460 cells at 10^-4 M after 48 hrs by SRB assay; format: functional; conditions: NCI-H460, 48 h, read-out: GI; summary of the method: as §1
[12] = system: NCI-H23; assay: Cytotoxicity against human NCI-H23 cells at 10^-4 M after 48 hrs by SRB assay; format: functional; conditions: NCI-H23, 48 h, read-out: GI; summary of the method: as §1
[13] = system: NCI-H226; assay: Cytotoxicity against human NCI-H226 cells at 10^-4 M after 48 hrs by SRB assay; format: functional; conditions: NCI-H226, 48 h, read-out: GI; summary of the method: as §1
[14] = system: HOP-62; assay: Cytotoxicity against human HOP62 cells at 10^-4 M after 48 hrs by SRB assay; format: functional; conditions: HOP-62, 48 h, read-out: GI; summary of the method: as §3
[15] = system: A549; assay: Cytotoxicity against human A549 cells at 10^-4 M after 48 hrs by SRB assay; format: functional; conditions: A549, 48 h, read-out: GI; summary of the method: as §3
[16] = system: HL-60(TB); assay: Cytotoxicity against human HL-60(TB) cells at 10^-4 M after 48 hrs by SRB assay; format: functional; conditions: HL-60, 48 h, read-out: GI
Summary of the method: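 NCI 60-human-tumour-cell-line screen run over a 5-log dose range (100, 10, 1, 0.1 and 0.01 µM). Cells were exposed to drug for 48 h. Growth was estimated by sulforhodamine B protein staining. Values are percent growth inhibition at each concentration, relative to untreated control cells.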

[17] = system: SF-268; assay: Cytotoxicity against human SF268 cells assessed as cell growth at 10^-4 M after 48 hrs by alamar blue assay relative to untreated control; format: functional; conditions: SF-268, 48 h, read-out: Activity
Summary of the method: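 Three-cell-line prescreen at NCI. Each line was seeded and pre-incubated, then given a single concentration (10^-4 or 10^-5 M) and incubated for 48 h. The end-point was alamar blue. The value is percent growth of treated cells versus untreated control cells, with negative numbers indicating cell kill.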

[18] = system: MDA-MB-435; assay: Cytotoxicity against human MDA-MB-435 cells at 10^-4 M after 48 hrs by SRB assay; format: functional; conditions: MDA-MB-435, 48 h, read-out: GI; summary of the method: as §1
[19] = Cytotoxicity against human Hs578T cells at 10^-4 M after 48 hrs by SRB assay; format: functional; conditions: Hs-578T, read-out: GI; summary of the method: as §3
[20] = system: SN12C; assay: Cytotoxicity against human SN12C cells at 10^-4 M after 48 hrs by SRB assay; format: functional; conditions: read-out: GI; summary of the method: as §2
[21] = system: RXF 393; assay: Cytotoxicity against human RXF393 cells at 10^-4 M after 48 hrs by SRB assay; format: functional; conditions: RXF 393, 48 h, read-out: GI; summary of the method: as §2
[22] = system: A498; assay: Cytotoxicity against human A498 cells at 10^-4 M after 48 hrs by SRB assay; format: functional; conditions: A498, 48 h, read-out: GI; summary of the method: as §3
[23] = system: 786-0; assay: Cytotoxicity against human 786-0 cells at 10^-4 M after 48 hrs by SRB assay; format: functional; conditions: 786-0, 48 h, read-out: GI; summary of the method: as §3
[24] = system: SK-OV-3; assay: Cytotoxicity against human SKOV3 cells at 10^-4 M after 48 hrs by SRB assay; format: functional; conditions: SK-OV-3, 48 h, read-out: GI; summary of the method: as §2
[25] = Cytotoxicity against human OVCAR4 cells at 10^-4 M after 48 hrs by SRB assay; format: functional; conditions: OVCAR-4, 48 h, read-out: GI; summary of the method: as §2
[26] = Cytotoxicity against human UACC257 cells at 10^-4 M after 48 hrs by SRB assay; format: functional; conditions: UACC-257, 48 h, read-out: GI; summary of the method: as §2
[27] = system: SK-MEL-28; assay: Cytotoxicity against human SK-MEL-28 cells at 10^-4 M after 48 hrs by SRB assay; format: functional; conditions: SK-MEL-28, 48 h, read-out: GI; summary of the method: as §2
[28] = system: NCI-H322M; assay: Cytotoxicity against human NCI-H322M cells at 10^-6 M after 48 hrs by SRB assay; format: functional; conditions: read-out: GI; summary of the method: as §1
[29] = system: CCRF-CEM; assay: Cytotoxicity against human CCRF-CEM cells at 10^-6 M after 48 hrs by SRB assay; format: functional; conditions: read-out: GI; summary of the method: as §3
[30] = system: SW-620; assay: Cytotoxicity against human SW620 cells at 10^-5 M after 48 hrs by SRB assay; format: functional; conditions: SW-620, 48 h, read-out: GI
[31] = system: KM12; assay: Cytotoxicity against human KM12 cells at 10^-4 M after 48 hrs by SRB assay; format: functional; conditions: KM12, 48 h, read-out: GI; summary of the method: as §1
[32] = system: NCI-H322M; assay: Cytotoxicity against human NCI-H322M cells at 10^-4 M after 48 hrs by SRB assay; format: functional; conditions: read-out: GI; summary of the method: as §1
[33] = system: CAKI-1; assay: Cytotoxicity against human Caki1 cells at 10^-4 M after 48 hrs by SRB assay; format: functional; conditions: CAKI-1, 48 h, read-out: GI; summary of the method: as §3

Chain of Thymidylate synthase (P04818 whole entry): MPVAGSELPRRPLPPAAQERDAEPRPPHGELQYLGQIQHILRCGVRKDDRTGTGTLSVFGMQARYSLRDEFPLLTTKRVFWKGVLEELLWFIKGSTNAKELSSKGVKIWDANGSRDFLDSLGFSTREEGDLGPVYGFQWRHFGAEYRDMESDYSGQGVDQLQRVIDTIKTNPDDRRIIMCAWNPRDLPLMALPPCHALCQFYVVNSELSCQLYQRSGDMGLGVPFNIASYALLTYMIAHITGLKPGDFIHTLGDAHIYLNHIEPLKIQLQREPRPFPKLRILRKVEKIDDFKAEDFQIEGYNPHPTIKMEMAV

Row | Structure (SMILES) | inhibition of growth at 100 µM [2] | inhibition of growth at 100 µM [3] | inhibition of growth at 100 µM [4] | inhibition of growth at 100 µM [5] | inhibition of growth at 100 µM [6] | inhibition of growth at 100 µM [7] | inhibition of growth at 100 µM [9] | inhibition of growth at 100 µM [10] | inhibition of growth at 100 µM [11] | inhibition of growth at 100 µM [12] | inhibition of growth at 100 µM [15] | growth at 100 µM [17] | inhibition of growth at 100 µM [18] | inhibition of growth at 100 µM [19] | inhibition of growth at 100 µM [20] | inhibition of growth at 100 µM [21] | inhibition of growth at 100 µM [22] | inhibition of growth at 100 µM [23] | inhibition of growth at 100 µM [24] | inhibition of growth at 100 µM [25] | also measured
1 | C#CCN(Cc1nc2cc(C(F)(F)F)ccc2nc1-c1ccccc1)c1ccc(F)c(F)c1 | 77% | 52% | 96% | 74% | 82% | 70% | 85% | 75% | 90% | 52% | 107% | 95% | 81% | 70% | 75% | 103% | 78% | 44% | < 40% | < 40% | pKi [1]: 5.45; inhibition of growth at 100 µM [8]: 102%; inhibition of growth at 100 µM [13]: 51%; inhibition of growth at 100 µM [14]: < 40%; inhibition of growth at 100 µM [16]: 79%; inhibition of growth at 100 µM [26]: 146%; inhibition of growth at 100 µM [27]: < 40%
2 | C#CCN(Cc1nc2cc(C(F)(F)F)ccc2nc1-c1ccccc1)c1ccc(C)cc1 | 178% | 163% | 77% | 150% | 181% | 200% | 134% | 177% | 96% | 196% | 84% | 89% | 149% | 113% | 135% | 137% | 157% | 184% | 191% | 200% | pKi [1]: 6.29; inhibition of growth at 1 µM [28]: < 40%; inhibition of growth at 1 µM [29]: < 40%; inhibition of growth at 10 µM [30]: 82%; inhibition of growth at 100 µM [31]: 161%; inhibition of growth at 100 µM [32]: 180%; inhibition of growth at 100 µM [13]: 145%; inhibition of growth at 100 µM [14]: 199%; inhibition of growth at 100 µM [16]: 105%; inhibition of growth at 100 µM [33]: 147%; inhibition of growth at 100 µM [26]: 110%; inhibition of growth at 100 µM [27]: 200%
3 | C#CCN(Cc1nc2cc(C(F)(F)F)ccc2nc1-c1ccccc1)c1ccc(OC(F)(F)F)cc1 | 102% | < 40% | 161% | 49% | 47% | 77% | 125% | 73% | 78% | 60% | 60% | 21% | 86% | < 40% | 83% | 67% | 87% | 46% | < 40% | < 40% | inhibition of growth at 100 µM [31]: 112%; inhibition of growth at 100 µM [8]: 104%; inhibition of growth at 100 µM [32]: 79%; inhibition of growth at 100 µM [14]: 48%; inhibition of growth at 100 µM [33]: 69%; inhibition of growth at 100 µM [26]: 44%; inhibition of growth at 100 µM [27]: < 40%
4 | C#CCN(Cc1nc2cc(C(F)(F)F)ccc2nc1-c1ccccc1)c1ccc(F)cc1 | 101% | 84% | 96% | 68% | 97% | 80% | 93% | 126% | 94% | 31% | 123% | 90% | 87% | 94% | 102% | 89% | 104% | 132% | 93% | 87% | pKi [1]: 5.62; inhibition of growth at 100 µM [31]: 124%; inhibition of growth at 100 µM [32]: 123%; inhibition of growth at 100 µM [13]: 71%; inhibition of growth at 100 µM [16]: 92%; inhibition of growth at 100 µM [33]: 110%; inhibition of growth at 100 µM [26]: 119%; inhibition of growth at 100 µM [27]: 71%
